Data published in ChEMBL document CHEMBL4118249, “Discovery and Identification of Small Molecules as Methuosis Inducers with in Vivo Antitumor Activities” (J Med Chem, 2018).
Blank lines part the entries; values can stand above or below the molecule they belong to. Activity calls are given as the source filed them. No cut-off for these calls is given here.

Tests used:
[1] = test system: Mus musculus; experiment: Induction of vacuolization in ICR mouse at 20 mg/kg, iv administered once daily for 12 days measured post last dose by H and E staining based light microscopic method; format: organism-based; details: in vivo, 288 h
How it was run: (§1)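 Healthy ICR mice dosed at 20 mg/kg for 12 days; normal tissues examined for vacuoles, body weight and blood chemistry assessed.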

[2] = test system: Mus musculus; experiment: Toxicity in ICR mouse assessed as effect on ALT level in serum at 20 mg/kg, iv administered once daily for 12 days; format: organism-based; details: in vivo, 288 h; how it was run: as §1
[3] = test system: Mus musculus; experiment: Toxicity in ICR mouse assessed as body weight loss at 20 mg/kg, iv administered once daily for 12 days; format: organism-based; details: in vivo, 288 h; how it was run: as §1
[4] = test system: Mus musculus; experiment: Toxicity in ICR mouse assessed as effect on AST level in serum at 20 mg/kg, iv administered once daily for 12 days; format: organism-based; details: in vivo, 288 h; how it was run: as §1
[5] = test system: MDA-MB-231; experiment: Induction of methuosis in human MDA-MB-231 cells assessed as increase in vacuole formation at 1 uM after 24 hrs by phase contrast microscopic analysis relative to control; format: functional
[6] = test system: MDA-MB-231; experiment: Induction of methuosis in human MDA-MB-231 cells assessed as increase in vacuole formation at 10 uM after 24 hrs by phase contrast microscopic analysis relative to control; format: functional
[7] = test system: A-375; experiment: Antiproliferative activity against human A375 cells after 48 hrs by MTS assay; format: functional, cell-based; details: A-375, 48 h
[8] = test system: SK-MEL-28; experiment: Antiproliferative activity against human SK-MEL-28 cells after 48 hrs by MTS assay; format: functional, cell-based; details: SK-MEL-28, 48 h
[9] = test system: SK-MEL-30; experiment: Antiproliferative activity against human SK-MEL-30 cells after 48 hrs by MTS assay; format: functional, cell-based; details: SK-MEL-30, 48 h
[10] = test system: A549; experiment: Antiproliferative activity against human A549 cells after 48 hrs by MTS assay; format: functional, cell-based; details: A549, 48 h
[11] = test system: MDA-MB-231; experiment: Antiproliferative activity against human MDA-MB-231 cells after 48 hrs by MTS assay; format: functional, cell-based; details: MDA-MB-231, 48 h
[12] = test system: MDA-MB-435S; experiment: Antiproliferative activity against human MDA-MB-435S cells after 48 hrs by MTS assay; format: functional, cell-based
[13] = test system: MCF7; experiment: Antiproliferative activity against human MCF7 cells after 48 hrs by MTS assay; format: functional, cell-based; details: MCF7, 48 h
[14] = test system: HCT-116; experiment: Antiproliferative activity against human HCT116 cells after 48 hrs by MTS assay; format: functional, cell-based; details: HCT-116, 48 h
[15] = test system: BGC-823; experiment: Antiproliferative activity against human BGC823 cells after 48 hrs by MTS assay; format: functional, cell-based; details: BGC-823, 48 h
[16] = test system: HepG2; experiment: Antiproliferative activity against human HepG2 cells after 48 hrs by MTS assay; format: functional, cell-based; details: HepG2, 48 h
[17] = test system: MCF-10A; experiment: Cytotoxicity against human MCF10A cells assessed as reduction in cell viability after 48 hrs by MTS assay; format: cell-based
[18] = Half life in Balb/c nude mouse at 1 mg/kg, iv; format: ADME, organism-based; details: in vivo
[19] = Clearance in Balb/c nude mouse at 1 mg/kg, iv; format: ADME, organism-based; details: in vivo
[20] = Volume of distribution in Balb/c nude mouse at 1 mg/kg, iv; format: ADME, organism-based; details: in vivo
[21] = test system: MDA-MB-231; experiment: Antitumor activity against human MDA-MB-231 cells xenografted in Balb/c nude mouse assessed as tumor growth inhibition at 5 mg/kg, iv administered once daily for 13 days measured 6 hrs post last dose relative to control; format: functional; details: MDA-MB-231, iv, read-out: TGI
How it was run: (§2)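 Female BALB/c nude mice (4–6 weeks) injected subcutaneously with 5×10^6 MDA-MB-231 cells; at ~100 mm3 (length×width²×0.5) randomized (n = 6) and dosed iv by tail vein once daily at 5 or 20 mg/kg in 10% Kolliphor HS 15 in saline, or vehicle; tumor volume and weight measured daily; tumors excised 6 h after final dose, H&E stained.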

[22] = test system: MDA-MB-231; experiment: Antitumor activity against human MDA-MB-231 cells xenografted in Balb/c nude mouse assessed as tumor growth inhibition at 20 mg/kg, iv administered once daily for 13 days measured 6 hrs post last dose relative to control; format: functional; details: MDA-MB-231, iv, read-out: TGI; how it was run: as §2
[23] = test system: Mus musculus; experiment: Toxicity in Balb/c nude mouse xenografted with human MDA-MB-231 cells assessed as body weight loss at 5 to 20 mg/kg, iv administered once daily for 13 days measured daily during compound dosing; details: in vivo, 312 h
[24] = test system: MDA-MB-231; experiment: Antiproliferative activity against human MDA-MB-231 cells after 48 hrs by crystal violet staining based microscopic method; format: functional, cell-based
How it was run: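 MDA-MB-231 seeded, cultured 12 h, medium refreshed, then exposed to 0.1% DMSO or graded compound concentrations for 48 h; fixed in 4% paraformaldehyde 15 min at room temperature, stained with crystal violet, examined by optical microscopy and quantified.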

[25] = test system: MDA-MB-231; experiment: Induction of methuosis in human MDA-MB-231 cells assessed as increase in vacuole formation at 2 uM after 12 to 24 hrs by optical microscopic analysis; format: functional, cell-based
How it was run: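 MDA-MB-231 treated with 2 µM and inspected by optical microscopy at successive times (12, 24, 48 h) for vesicle accumulation and vacuole fusion.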

[26] = test system: MDA-MB-231; experiment: Induction of apoptosis in human MDA-MB-231 cells assessed as PARP cleavage at 0.5 to 4 uM after 24 hrs by Western blot analysis; format: functional, cell-based
How it was run: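 MDA-MB-231 treated 24 h with DMSO, graded compound concentrations or staurosporine; lysed, equal protein separated by 10–15% SDS-PAGE, PVDF transfer, probed for PARP and cleaved PARP, ECL detection.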

[27] = test system: MDA-MB-231; experiment: Induction of apoptosis in human MDA-MB-231 cells assessed as caspase-3 activation at 0.5 to 4 uM after 24 hrs; format: functional, cell-based
How it was run: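 After 24 h exposure to DMSO, graded compound concentrations or staurosporine, MDA-MB-231 cells were harvested, lysed and caspase 3 activity measured with a commercial activity kit.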

[28] = test system: MDA-MB-231; experiment: Antiproliferative activity against human MDA-MB-231 cells at 2 uM after 48 hrs in presence of pan-caspase inhibitor Z-VAD-FMK by MTS assay; format: functional, cell-based
How it was run: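 Cells pretreated 1 h with 100 µM Z-VAD-FMK, then 2 µM compound (0.1 µM staurosporine as comparator) alone or combined for 48 h; MTS viability, means ± SD of triplicates.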

[29] = test system: MDA-MB-231; experiment: Induction of methuosis in human MDA-MB-231 cells assessed as increase in vacuole formation at 2 uM after 24 hrs in presence of pan-caspase inhibitor Z-VAD-FMK by optical microscopic analysis; format: functional, cell-based
How it was run: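 Optical microscopy of MDA-MB-231 after 24 h with DMSO, 100 µM Z-VAD-FMK, 2 µM compound, or both.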

[30] = test system: MDA-MB-231; experiment: Antiproliferative activity against human MDA-MB-231 cells at 2 uM after 48 hrs in presence of necrosis inhibitor necrostatin-1 by MTS assay; format: functional, cell-based
How it was run: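 MDA-MB-231 given DMSO, 50 µM necrostatin-1, 2 µM compound, or combinations for 48 h; viability by MTS, means ± SD of triplicate samples.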

[31] = test system: MDA-MB-231; experiment: Induction of methuosis in human MDA-MB-231 cells assessed as increase in vacuole formation at 2 uM after 24 hrs in presence of necrosis inhibitor necrostatin-1 by optical microscopic analysis; format: functional, cell-based
How it was run: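 Optical microscopy of MDA-MB-231 after 24 h with DMSO, 50 µM necrostatin-1, 2 µM compound, or both.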

[32] = test system: MDA-MB-231; experiment: Antiproliferative activity against human MDA-MB-231 cells at 2 uM after 48 hrs in presence of autophagy inhibitor 3-MA by MTS assay; format: functional, cell-based
How it was run: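 MDA-MB-231 given DMSO, 1 mM 3-MA, 2 µM compound, or the combination for 48 h; viability by MTS, means ± SD of triplicate samples.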

[33] = test system: MDA-MB-231; experiment: Induction of methuosis in human MDA-MB-231 cells assessed as increase in vacuole formation at 2 uM after 24 hrs in presence of autophagy inhibitor 3-MA by optical microscopic analysis; format: functional, cell-based
How it was run: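 Optical microscopy of MDA-MB-231 after 24 h with DMSO, 1 mM 3-MA, 2 µM compound, or both.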

[34] = test system: MDA-MB-231; experiment: Induction of mitochondria originated vacuolization in human MDA-MB-231 cells at 2 uM after 12 hrs by Mito-tracker red staining based phase contrast fluorescent microscopic analysis; format: functional, cell-based
How it was run: (§3)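 MDA-MB-231 attached overnight on glass-bottom dishes, treated with DMSO or 2 µM for 12 h, then loaded with ER-tracker or Mito-tracker Red; phase-contrast and confocal fluorescence imaging.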

[35] = test system: MDA-MB-231; experiment: Induction of endoplasmic reticulum originated vacuolization in human MDA-MB-231 cells at 2 uM after 12 hrs by ER-tracker staining based phase contrast fluorescent microscopic analysis; format: functional, cell-based; how it was run: as §3
[36] = test system: MDA-MB-231; experiment: Induction of mitochondria originated vacuolization in human MDA-MB-231 cells assessed as mitochondrial swelling at 2 uM after 12 hrs by uranyl acetate or lead citrate staining based transmission electron microscopic analysis; format: functional, cell-based
How it was run: (§4)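 MDA-MB-231 given DMSO or 2 µM for 12 h; fixed in 2.5% glutaraldehyde (0.1 M PBS pH 7.4, 4 °C, 3 h), post-fixed 1% OsO4, ethanol-dehydrated, Spurr's resin embedded; 70 nm sections stained with uranyl acetate or lead citrate, viewed by TEM for organelle swelling.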

[37] = test system: MDA-MB-231; experiment: Induction of endoplasmic reticulum originated vacuolization in human MDA-MB-231 cells assessed as endoplasmic reticulum swelling at 2 uM after 12 hrs by uranyl acetate or lead citrate staining based transmission electron microscopic analysis; format: functional, cell-based; how it was run: as §4
[38] = test system: MDA-MB-231; experiment: Induction of methuosis in human MDA-MB-231 cells assessed as macropinocytosis at 2 uM after 12 hrs by lucifer yellow CH staining based phase contrast fluorescent microscopic analysis; format: functional, cell-based
How it was run: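 MDA-MB-231 incubated with 2 µM compound and Lucifer yellow together for 12 h, PBS-washed, imaged by phase contrast and confocal fluorescence.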

[39] = test system: MDA-MB-231; experiment: Induction of methuosis in human MDA-MB-231 cells assessed as macropinocytosis at 2 uM after 12 hrs by lyso-tracker red staining based phase contrast fluorescent microscopic analysis; format: functional, cell-based
How it was run: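 MDA-MB-231 treated 2 µM for 12 h, then loaded with Lyso-tracker Red; phase-contrast and confocal fluorescence imaging.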

[40] = test system: MDA-MB-231; experiment: Antitumor activity against human MDA-MB-231 cells xenografted in iv dosed Balb/c nude mouse assessed as tumor growth inhibition administered once daily for 13 days measured 6 hrs post last dose; format: functional, organism-based; how it was run: as §2
[41] = test system: MDA-MB-231; experiment: Induction of methuosis in human MDA-MB-231 cells xenografted in Balb/c nude mouse assessed as vacuole formation in tumor at 20 mg/kg, iv administered once daily for 13 days measured 6 hrs post last dose by H and E staining based light microscopic method; format: functional, organism-based; how it was run: as §2
[42] = test system: MDA-MB-231; experiment: Induction of methuosis in human MDA-MB-231 cells assessed as late endosomal marker Rab7 on vacuole membranes at 2 uM after 12 hrs by anti-Rab7 staining based immunofluorescent microscopic analysis

Structure (SMILES): Cc1ccc(NC(=O)c2cccc(C(F)(F)F)c2)cc1Nc1cc(-c2cccnc2)nc2[nH]ccc12.Cl
Activity [1]: Non-Toxic | Activity [2]: Non-Toxic | Activity [3]: Non-Toxic | Activity [4]: Non-Toxic

IC50 [7]: 326 nM | IC50 [8]: 1370 nM | IC50 [9]: 1660 nM | IC50 [10]: 1890 nM | IC50 [11]: 1570 nM | IC50 [12]: 2270 nM | IC50 [13]: 2610 nM | IC50 [14]: 1010 nM | IC50 [15]: 1570 nM | IC50 [16]: 1200 nM | half-life [18]: 524 min | clearance [19]: 36.5 mL/min/kg | Vd [20]: 15.5 L/kg
Structure (SMILES): Cc1ccc(NC(=O)c2cccc(C(F)(F)F)c2)cc1Nc1cc(-c2cccnc2)nc2[nH]ccc12 [listing 1 of 2 here]
Activity [5]: 99.75% | Activity [6]: 100% | IC50 [17]: > 10 µM | inhibition in vivo at 5 mg/kg [21]: 25.9% | inhibition in vivo at 20 mg/kg [22]: 60.1% | Activity [23]: Non-Toxic

Structure (SMILES): Cc1ccc(NC(=O)c2cccc(C(F)(F)F)c2)cc1Nc1cc(-c2cccnc2)nc2[nH]ccc12 [listing 2 of 2 here]
Activity [24]: Dose-dependent effect | Activity [25]: Active | Activity [26]: inactive | Activity [27]: inactive | Activity [28]: Active | Activity [29]: Active | Activity [30]: Active | Activity [31]: Active | Activity [32]: Active | Activity [33]: Active | Activity [34]: inactive | Activity [35]: inactive | Activity [36]: inactive | Activity [37]: inactive | Activity [38]: Active | Activity [39]: Active | TGI [40]: Dose-dependent effect | Activity [41]: Active | Activity [42]: Active
